We go through two molecules from ChEMBL document CHEMBL4680257, “Discovery of novel NF-кB inhibitor based on scaffold hopping: 1,4,5,6,7,8-hexahydropyrido[4,3-d]pyrimidine” (Eur J Med Chem, 2020).

Data set [1] relates to RAW264.7. Kind of data set: Antiinflammatory activity against mouse RAW264.7 cells assessed as LPS-induced TNF-alpha at 30 uM pretreated for 2 hrs followed by LPS stimulation and measured after 22 hrs by ELISA (reference value: 0 %). The settings on record: time 24 hrs. In kind it is functional. Put shortly:
(§1)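 Mouse RAW264.7 macrophages were pretreated with compound for 2 h, then stimulated with LPS (1.0 µg/mL) for 22 h. Culture medium was centrifuged at 1000 rpm for 10 min, and secreted TNF-α and IL-6 were each quantified by ELISA kit. Inhibition rates are means of three replicates.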

The subject of data set [2] is RAW264.7. Kind of data set: Antiinflammatory activity against mouse RAW264.7 cells assessed as LPS-induced IL-6 at 30 uM pretreated for 2 hrs followed by LPS stimulation and measured after 22 hrs by ELISA (reference value: 0 %). The settings on record: time 24 hrs. In kind it is functional. An outline of the steps:
as §1
Background: ELISA stands for enzyme-linked immunosorbent assay.

In data set [3] the test system is RAW264.7. Kind of data set: Cytotoxicity against mouse RAW264.7 cells assessed as reduction in cell viability at 5 uM incubated for 24 hrs by MTT assay. In kind it is cell-based. The settings on record: raw264.7, 24 h. On the technique in general: Tetrazolium assays rely on reduction of a dye to a coloured formazan, in cell work by metabolically active cells.
The test system of data set [4] is RAW264.7. Briefly: Antiinflammatory activity against mouse RAW264.7 cells assessed as LPS-induced IL-6 at 5 uM pretreated for 2 hrs followed by LPS stimulation and measured after 22 hrs by ELISA relative to control (reference value: 0 %). Type of data set: functional. The settings on record: time 24 hrs.
Data set [5] can be described thus: Cytotoxicity against human HHL-5 cells assessed as reduction in cell viability incubated for 24 hrs by MTT assay. The settings on record: HHL-5, 24 h. In kind it is cell-based. An outline of the steps: (§2)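 Cells kept at 37 °C in 5% CO₂. HepG2 grown in DMEM with 10% serum; HHL-5, LO2 and SMMC-7721 in 1640 medium with 10% serum. Seeded, grown 24 h, then exposed 24 h to 10, 5, 2.5, 1.25, 0.625 and 0.3125 µg/mL. MTT (5 mg/mL) added for 4 h at 37 °C; formazan dissolved in DMSO, OD read at 570 nm. IC50 averaged from three replicates.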

Data set [6] concerns RAW264.7. Briefly: Antiinflammatory activity against mouse RAW264.7 cells assessed as LPS-induced TNF-alpha at 5 uM pretreated for 2 hrs followed by LPS stimulation and measured after 22 hrs by ELISA (reference value: 0 %). In kind it is functional. The settings on record: time 24 hrs.
In another data set the test system is HepG2. Briefly: Cytotoxicity against human HepG2 cells assessed as reduction in cell viability incubated for 24 hrs by MTT assay. In kind it is functional, cell-based. The settings on record: HepG2, 24 h. An outline of the steps: as §2
A further data set deals with L02. Kind of data set: Cytotoxicity against human L02 cells assessed as reduction in cell viability incubated for 24 hrs by MTT assay. In kind it is cell-based. The settings on record: L02, 24 h. An outline of the steps: as §2
The next data set has as its system SMMC-7721. Briefly: Cytotoxicity against human SMMC-7721 cells assessed as reduction in cell viability incubated for 24 hrs by MTT assay. The settings on record: SMMC-7721, 24 h. Type of data set: functional, cell-based. An outline of the steps:
as §2

As usually defined, the inhibition is how much of the control response was suppressed. Turning to `S=C(S)N1CCCC1` [PYRROLIDINE DITHIOCARBAMATE], the inhibition at 30 µM was 66.5% with RAW264.7 [1] and 56.9% in the data set on RAW264.7 [2].
For orientation: IC50 means the concentration that gives 50% inhibition. In the case of `Cl.NC1=NC(c2cccc(F)c2)C2=C(N1)/C(=C/c1cccc(F)c1)CN(S(=O)(=O)c1ccccc1)C2` (centres undefined), in the data set with RAW264.7 [3], the Activity entry is “Non-Toxic”. For the same molecule, the inhibition at 5 µM was found to be 56.3% with RAW264.7 [4] and 54% with RAW264.7 [6]. The IC50 in data set [5] was 11.3 µM; in the data set on HepG2 it was 3.7 µM; in the data set on L02 it was 37.8 µM; with SMMC-7721, 12.8 µM.
